Source: ChEMBL document CHEMBL4304751, “Discovery of Novel Pyrido-pyridazinone Derivatives as FER Tyrosine Kinase Inhibitors with Antitumor Activity” (ACS Med Chem Lett, 2019)
≈ marks a conversion by molar mass, not a printed value.

What was measured:
[1] = molecular target: T1, Tyrosine-protein kinase Fer (Homo sapiens, UniProt P16591); experiment: Inhibition of recombinant N-terminal His-tagged human FER (SH2 domain to C-terminal) expressed in Escherichia coli assessed as decrease in FL-Peptide22 substrate phosphorylation incubated for 90 mins
Target sequence in this assay (P16591 whole entry, the tested form may be a part): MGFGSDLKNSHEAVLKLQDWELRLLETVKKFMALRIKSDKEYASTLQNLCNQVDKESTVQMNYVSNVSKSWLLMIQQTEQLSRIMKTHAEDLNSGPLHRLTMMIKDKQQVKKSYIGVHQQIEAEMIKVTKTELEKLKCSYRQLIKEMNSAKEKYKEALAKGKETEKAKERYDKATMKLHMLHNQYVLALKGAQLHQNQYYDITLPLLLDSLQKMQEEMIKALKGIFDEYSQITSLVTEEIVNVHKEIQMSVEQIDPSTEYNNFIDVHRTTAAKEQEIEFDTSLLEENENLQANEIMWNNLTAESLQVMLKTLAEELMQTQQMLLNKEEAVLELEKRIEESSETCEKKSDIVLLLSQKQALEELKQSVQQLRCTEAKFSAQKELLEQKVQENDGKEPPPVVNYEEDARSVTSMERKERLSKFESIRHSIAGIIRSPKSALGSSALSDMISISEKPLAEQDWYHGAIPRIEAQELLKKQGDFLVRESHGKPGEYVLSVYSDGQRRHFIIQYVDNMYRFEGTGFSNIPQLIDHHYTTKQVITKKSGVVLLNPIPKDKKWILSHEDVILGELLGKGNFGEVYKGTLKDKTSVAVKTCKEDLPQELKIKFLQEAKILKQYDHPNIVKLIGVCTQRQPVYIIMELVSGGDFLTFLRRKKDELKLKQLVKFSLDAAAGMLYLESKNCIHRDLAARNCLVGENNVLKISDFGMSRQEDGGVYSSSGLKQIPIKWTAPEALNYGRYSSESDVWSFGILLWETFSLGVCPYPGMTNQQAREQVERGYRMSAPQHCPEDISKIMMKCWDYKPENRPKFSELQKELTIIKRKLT

[2] = molecular target: Protein-tyrosine kinase 2-beta (Homo sapiens) (UniProt Q14289); experiment: Inhibition of recombinant N-terminal GST-fusion protein tagged human full length PYK2 (1 to 967 residues) expressed in baculovirus expression system assessed as decrease in fluorescence labelled Blk/Lyntide phosphorylation at 200 nM by off-chip mobility shift assay relative to control
[3] = molecular target: Tyrosine-protein kinase SYK (Homo sapiens) (UniProt P43405); experiment: Inhibition of recombinant N-terminal GST-fusion protein tagged human full length SYK (1 to 635 residues) expressed in baculovirus expression system assessed as decrease in fluorescence labelled Blk/Lyntide phosphorylation at 200 nM by off-chip mobility shift assay relative to control
[4] = tested on: BaF3; experiment: Antitumor activity against mouse BA/F3 cells expressing myc/His-tagged ETV6-FER kinase domain (452 to 821 residues) allografted in BALB/cAJcl nu/nu mouse assessed as decrease in tumor volume administered orally once per day for 4 days starting from 6 days after tumor cell implantation and measured during compound dosing; type: functional, cell-based
[5] = Growth inhibition of mouse mock transfected BA/F3 cells assessed as decrease in cell viability after 3 days by luminescence based CellTiter-Glo assay; parameters: species or system BaF3
In short: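 Ba/F3 growth inhibition run as quadruplicate experiments. GI50 fitted with 95% confidence intervals.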

[6] = Protein binding in BALB/c mouse serum at 10 ug/mL incubated for 4 hrs under shaking condition by LC/MS/MS analysis; type: ADME, cell-free; details: read-out: PPB
In short: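 Binding determined using serum samples from BALB/c mice.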

[7] = Cmax in BALB/cAnNCrlCrlj mouse at 10 mg/kg, po administered via gavage after 24 hrs; type: ADME, organism-based; parameters: dose 10 mg/kg, route oral; details: in vivo
In short: (§1)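 Mouse pharmacokinetics: compound given orally at 10 mg/kg. Unbound plasma concentration is reported as a mean value after oral dosing.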

[8] = molecular target: Tyrosine-protein kinase Fes/Fps (Homo sapiens) (UniProt P07332); experiment: Inhibition of recombinant N-terminal GST fusion protein tagged human full length FES (1 to 413/416 to 822 residues) expressed in baculovirus expression system assessed as decrease in fluorescence labelled Srctide phosphorylation at 200 nM by off-chip mobility shift assay relative to control
[9] = molecular target: Mitogen-activated protein kinase kinase kinase 9 (Homo sapiens) (UniProt P80192); experiment: Inhibition of recombinant N-terminal GST-fusion protein tagged human MLK1 catalytic domain (110 to 422 residues) expressed in baculovirus expression system assessed as decrease in GST-labelled MAP2K7 phosphorylation at 200 nM by HRP-labelled anti-rabbit antibody based ELISA method relative to control
[10] = Oral bioavailability in BALB/cAnNCrlCrlj mouse at 10 mg/kg administered via gavage after 24 hrs; type: ADME, organism-based; details: in vivo; in short: as §1
[11] = molecular target: T1, Tyrosine-protein kinase Fer; experiment: Inhibition of recombinant N-terminal GST-tagged human full length FER (1 to 822 residues) expressed in baculovirus expression system decrease in fluorescence labelled Srctide phosphorylation at 200 nM by off-chip mobility shift assay relative to control
Target sequence in this assay (P16591 whole entry, looked up, the tested form may be a part): as the sequence (P16591 whole entry, the tested form may be a part) above

[12] = molecular target: Mast/stem cell growth factor receptor Kit (Homo sapiens) (UniProt P10721); experiment: Inhibition of recombinant N-terminal GST-fusion protein tagged human KIT cytoplasmic domain (544 to 976 residues) expressed in baculovirus expression system assessed as decrease in fluorescence labelled Srctide phosphorylation at 200 nM by off-chip mobility shift assay relative to control
[13] = molecular target: Macrophage colony-stimulating factor 1 receptor (Homo sapiens) (UniProt P07333); experiment: Inhibition of recombinant N-terminal GST-fusion protein tagged human FMS cytoplasmic domain (538 to 972 residues) expressed in baculovirus expression system assessed as decrease in fluorescence labelled Srctide phosphorylation at 200 nM by off-chip mobility shift assay relative to control
[14] = Total plasma clearance in BALB/cAnNCrlCrlj mouse at 1 mg/kg, iv after 24 hrs; type: ADME, organism-based
In short: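 Clearance measured after a single intravenous dose of 1 mg/kg in mice.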

[15] = molecular target: High affinity nerve growth factor receptor (Homo sapiens) (UniProt P04629); experiment: Inhibition of recombinant N-terminal GST-fusion protein tagged human TRKA cytoplasmic domain (436 to 790 residues) expressed in baculovirus expression system assessed as decrease in fluorescence labelled CSKtide phosphorylation at 200 nM by off-chip mobility shift assay relative to control
[16] = Solubility in FaSSIF; type: physicochemical
In short: (§2)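 Solubility expressed as μg/mL, measured in pH 6.8 buffer and in FaSSIF.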

[17] = molecular target: Receptor-type tyrosine-protein kinase FLT3 (Homo sapiens) (UniProt P36888); experiment: Inhibition of recombinant N-terminal GST-fusion protein tagged human FLT3 cytoplasmic domain (564 to 993 residues) expressed in baculovirus expression system assessed as decrease in fluorescence labelled Srctide phosphorylation at 200 nM by off-chip mobility shift assay relative to control
[18] = AUC in BALB/cAnNCrlCrlj mouse at 10 mg/kg, po administered via gavage after 24 hrs; type: ADME, organism-based; parameters: time < 24 hr, dose 10 mg/kg, route oral; details: in vivo; in short: as §1
[19] = molecular target: Serine/threonine-protein kinase Chk2 (Homo sapiens) (UniProt O96017); experiment: Inhibition of recombinant N-terminal GST-fusion protein tagged human full length CHK2 (1 to 543 residues) expressed in baculovirus expression system assessed as decrease in fluorescence labelled CHKtide phosphorylation at 200 nM by off-chip mobility shift assay relative to control
[20] = molecular target: T1, Tyrosine-protein kinase Fer
Target sequence in this assay (P16591 whole entry, looked up, the tested form may be a part): as the sequence (P16591 whole entry, the tested form may be a part) above

[21] = Effective permeability of compound at 5 uM after 24 hrs at pH 7.4 by LC/MS/MS based PAMPA assay; type: ADME; details: read-out: Peff
[22] = molecular target: Mitogen-activated protein kinase kinase kinase kinase 4 (Homo sapiens) (UniProt O95819); experiment: Inhibition of recombinant N-terminal GST-fusion protein tagged human HGK catalytic domain (1 to 328 residues) expressed in baculovirus expression system assessed as decrease in fluorescence labelled Moesin-derived phosphorylation at 200 nM by off-chip mobility shift assay relative to control
[23] = molecular target: ALK tyrosine kinase receptor (Homo sapiens) (UniProt Q9UM73); experiment: Inhibition of recombinant N-terminal GST-fusion protein tagged human ALK cytoplasmic domain (1058 to 1620 residues) expressed in baculovirus expression system assessed as decrease in fluorescence labelled Srctide phosphorylation at 200 nM by off-chip mobility shift assay relative to control
[24] = Solubility in buffer at pH 6.8; type: physicochemical; in short: as §2
[25] = Toxicity in BALB/cAJcl nu/nu mouse allografted with mouse BA/F3 cells expressing myc/His-tagged ETV6-FER kinase domain (452 to 821 residues) assessed as change in body weight loss at 12.5 to 100 mg/kg, po administered once per day for 4 days starting from 6 days after tumor cell implantation and measured during compound dosing; type: organism-based; details: in vivo
[26] = Metabolic stability in mouse liver microsomes assessed as parent compound remaining at 1 uM after 30 mins relative to control; type: ADME, Microsome; details: read-out: Stability
In short: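 Test compound at 1.0 μM incubated 30 min with mouse liver microsomes (1.0 mg/mL protein). The fraction of parent remaining is reported.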

[27] = molecular target: CDK2/Cyclin A2 (Homo sapiens) (UniProt P24941+P20248); experiment: Inhibition of recombinant human full length N-terminal GST-tagged CDK2 (1 to 298 residues)/GST-tagged CyclinA2 (1 to 432 residues) expressed in baculovirus expression system assessed as decrease in fluorescence labelled modified histone H1 phosphorylation at 200 nM by off-chip mobility shift assay relative to control
[28] = tested on: Mus musculus; experiment: Unbound plasma concentration in BALB/cAnNCrlCrlj mouse at 10 mg/kg, po administered via gavage after 24 hrs by non-compartmental analysis; type: ADME, organism-based; details: in vivo; in short: as §1
[29] = molecular target: T2, Testis-specific serine/threonine-protein kinase 1 (Homo sapiens) (UniProt Q9BXA7); experiment: Inhibition of recombinant N-terminal GST fusion protein tagged human full length TSSK1 (1 to 367 residues) expressed in baculovirus expression system assessed as decrease in fluorescence labelled GS peptide phosphorylation at 200 nM by off-chip mobility shift assay relative to control
T2 sequence (whole entry): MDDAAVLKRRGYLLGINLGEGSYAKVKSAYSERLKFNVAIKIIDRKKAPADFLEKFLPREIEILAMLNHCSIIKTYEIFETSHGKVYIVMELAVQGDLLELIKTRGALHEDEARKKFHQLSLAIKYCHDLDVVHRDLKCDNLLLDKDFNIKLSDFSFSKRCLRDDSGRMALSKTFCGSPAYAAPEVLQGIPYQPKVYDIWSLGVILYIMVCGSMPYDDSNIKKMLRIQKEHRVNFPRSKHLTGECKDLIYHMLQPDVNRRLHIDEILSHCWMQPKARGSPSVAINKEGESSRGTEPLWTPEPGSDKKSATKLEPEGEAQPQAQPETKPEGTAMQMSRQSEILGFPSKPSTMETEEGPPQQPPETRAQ

[30] = molecular target: T3, Interleukin-1 receptor-associated kinase 4 (Homo sapiens) (UniProt Q9NWZ3); experiment: Inhibition of recombinant N-terminal GST-fusion protein tagged human full length IRAK4 (1 to 460 residues) expressed in baculovirus expression system assessed as decrease in fluorescence labelled IRAK1 phosphorylation at 200 nM by off-chip mobility shift assay relative to control
T3 sequence (whole entry): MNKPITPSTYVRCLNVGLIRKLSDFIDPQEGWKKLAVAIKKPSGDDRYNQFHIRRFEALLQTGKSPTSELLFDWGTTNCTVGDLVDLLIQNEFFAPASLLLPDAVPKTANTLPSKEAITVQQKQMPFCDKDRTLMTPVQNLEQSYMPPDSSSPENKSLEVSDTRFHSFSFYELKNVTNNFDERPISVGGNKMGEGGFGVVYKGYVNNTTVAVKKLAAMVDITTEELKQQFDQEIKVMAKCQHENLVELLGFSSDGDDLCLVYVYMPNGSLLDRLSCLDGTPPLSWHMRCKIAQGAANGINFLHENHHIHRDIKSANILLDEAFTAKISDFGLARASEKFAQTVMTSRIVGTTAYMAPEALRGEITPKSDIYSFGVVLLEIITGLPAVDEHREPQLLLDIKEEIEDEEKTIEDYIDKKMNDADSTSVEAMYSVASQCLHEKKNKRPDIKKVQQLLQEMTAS

[31] = molecular target: Proto-oncogene tyrosine-protein kinase ROS (Homo sapiens) (UniProt P08922); experiment: Inhibition of recombinant N-terminal GST-fusion protein tagged human ROS1 cytoplasmic domain (1883 to 2347 residues) expressed in baculovirus expression system assessed as decrease in fluorescence labelled IRS1 phosphorylation at 200 nM by off-chip mobility shift assay relative to control

Sequence of Protein-tyrosine kinase 2-beta (Homo sapiens) (Q14289 whole entry, looked up, the tested form may be a part): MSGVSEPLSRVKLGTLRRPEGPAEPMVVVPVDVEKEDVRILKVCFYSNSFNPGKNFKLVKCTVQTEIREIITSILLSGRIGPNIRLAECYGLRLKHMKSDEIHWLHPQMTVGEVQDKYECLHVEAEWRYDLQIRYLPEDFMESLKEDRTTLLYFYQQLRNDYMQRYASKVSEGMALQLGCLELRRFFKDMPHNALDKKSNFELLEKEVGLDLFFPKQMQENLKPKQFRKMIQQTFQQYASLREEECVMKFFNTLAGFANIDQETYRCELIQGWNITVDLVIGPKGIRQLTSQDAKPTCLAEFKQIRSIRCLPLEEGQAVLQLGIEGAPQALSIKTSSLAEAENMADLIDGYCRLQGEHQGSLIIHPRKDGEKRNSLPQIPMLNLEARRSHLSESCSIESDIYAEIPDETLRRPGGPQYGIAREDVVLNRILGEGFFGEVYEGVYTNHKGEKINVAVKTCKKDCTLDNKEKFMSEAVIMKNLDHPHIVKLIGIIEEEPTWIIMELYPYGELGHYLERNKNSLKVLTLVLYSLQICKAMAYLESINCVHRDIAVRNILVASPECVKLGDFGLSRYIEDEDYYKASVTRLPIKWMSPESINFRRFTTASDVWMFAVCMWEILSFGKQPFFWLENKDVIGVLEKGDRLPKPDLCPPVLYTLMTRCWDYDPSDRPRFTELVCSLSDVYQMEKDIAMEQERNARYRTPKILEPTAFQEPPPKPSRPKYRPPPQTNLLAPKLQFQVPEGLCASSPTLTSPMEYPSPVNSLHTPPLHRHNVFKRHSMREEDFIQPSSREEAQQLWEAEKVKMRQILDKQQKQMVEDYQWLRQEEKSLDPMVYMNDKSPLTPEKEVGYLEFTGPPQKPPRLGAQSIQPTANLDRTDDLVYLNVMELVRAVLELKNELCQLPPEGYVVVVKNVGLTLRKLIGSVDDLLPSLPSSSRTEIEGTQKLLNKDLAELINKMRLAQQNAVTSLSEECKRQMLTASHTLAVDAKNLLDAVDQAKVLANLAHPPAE
Sequence of Mitogen-activated protein kinase kinase kinase 9 (Homo sapiens) (P80192 whole entry, looked up, the tested form may be a part): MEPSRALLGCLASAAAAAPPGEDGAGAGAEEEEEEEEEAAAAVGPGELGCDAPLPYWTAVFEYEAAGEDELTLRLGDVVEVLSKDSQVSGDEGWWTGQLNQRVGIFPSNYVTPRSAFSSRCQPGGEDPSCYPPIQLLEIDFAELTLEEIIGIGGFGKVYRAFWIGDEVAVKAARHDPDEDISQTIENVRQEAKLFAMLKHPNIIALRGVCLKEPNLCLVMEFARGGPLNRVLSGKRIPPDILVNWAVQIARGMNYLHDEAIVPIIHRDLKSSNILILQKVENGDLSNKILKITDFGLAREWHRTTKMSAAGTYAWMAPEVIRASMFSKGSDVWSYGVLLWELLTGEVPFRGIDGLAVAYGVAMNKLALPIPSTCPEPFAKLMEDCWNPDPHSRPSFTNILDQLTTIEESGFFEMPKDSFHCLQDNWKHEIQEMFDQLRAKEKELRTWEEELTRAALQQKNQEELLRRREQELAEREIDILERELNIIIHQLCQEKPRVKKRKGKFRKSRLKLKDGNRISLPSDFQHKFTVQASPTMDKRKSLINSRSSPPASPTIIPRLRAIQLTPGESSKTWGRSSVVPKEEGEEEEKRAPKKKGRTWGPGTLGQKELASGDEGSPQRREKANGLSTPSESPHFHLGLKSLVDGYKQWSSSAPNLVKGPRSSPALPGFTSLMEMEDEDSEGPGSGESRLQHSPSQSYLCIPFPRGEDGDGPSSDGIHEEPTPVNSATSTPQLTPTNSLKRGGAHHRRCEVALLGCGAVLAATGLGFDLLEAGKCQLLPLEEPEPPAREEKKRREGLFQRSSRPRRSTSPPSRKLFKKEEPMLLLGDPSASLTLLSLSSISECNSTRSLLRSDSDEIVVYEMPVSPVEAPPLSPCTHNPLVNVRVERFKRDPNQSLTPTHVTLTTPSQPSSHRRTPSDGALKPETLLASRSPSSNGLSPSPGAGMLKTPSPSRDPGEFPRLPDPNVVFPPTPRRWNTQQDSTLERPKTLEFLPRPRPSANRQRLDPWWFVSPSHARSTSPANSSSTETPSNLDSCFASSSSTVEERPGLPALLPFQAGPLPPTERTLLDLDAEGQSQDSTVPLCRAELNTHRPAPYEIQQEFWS
Sequence of ALK tyrosine kinase receptor (Homo sapiens) (Q9UM73 19-1620 limits assumed): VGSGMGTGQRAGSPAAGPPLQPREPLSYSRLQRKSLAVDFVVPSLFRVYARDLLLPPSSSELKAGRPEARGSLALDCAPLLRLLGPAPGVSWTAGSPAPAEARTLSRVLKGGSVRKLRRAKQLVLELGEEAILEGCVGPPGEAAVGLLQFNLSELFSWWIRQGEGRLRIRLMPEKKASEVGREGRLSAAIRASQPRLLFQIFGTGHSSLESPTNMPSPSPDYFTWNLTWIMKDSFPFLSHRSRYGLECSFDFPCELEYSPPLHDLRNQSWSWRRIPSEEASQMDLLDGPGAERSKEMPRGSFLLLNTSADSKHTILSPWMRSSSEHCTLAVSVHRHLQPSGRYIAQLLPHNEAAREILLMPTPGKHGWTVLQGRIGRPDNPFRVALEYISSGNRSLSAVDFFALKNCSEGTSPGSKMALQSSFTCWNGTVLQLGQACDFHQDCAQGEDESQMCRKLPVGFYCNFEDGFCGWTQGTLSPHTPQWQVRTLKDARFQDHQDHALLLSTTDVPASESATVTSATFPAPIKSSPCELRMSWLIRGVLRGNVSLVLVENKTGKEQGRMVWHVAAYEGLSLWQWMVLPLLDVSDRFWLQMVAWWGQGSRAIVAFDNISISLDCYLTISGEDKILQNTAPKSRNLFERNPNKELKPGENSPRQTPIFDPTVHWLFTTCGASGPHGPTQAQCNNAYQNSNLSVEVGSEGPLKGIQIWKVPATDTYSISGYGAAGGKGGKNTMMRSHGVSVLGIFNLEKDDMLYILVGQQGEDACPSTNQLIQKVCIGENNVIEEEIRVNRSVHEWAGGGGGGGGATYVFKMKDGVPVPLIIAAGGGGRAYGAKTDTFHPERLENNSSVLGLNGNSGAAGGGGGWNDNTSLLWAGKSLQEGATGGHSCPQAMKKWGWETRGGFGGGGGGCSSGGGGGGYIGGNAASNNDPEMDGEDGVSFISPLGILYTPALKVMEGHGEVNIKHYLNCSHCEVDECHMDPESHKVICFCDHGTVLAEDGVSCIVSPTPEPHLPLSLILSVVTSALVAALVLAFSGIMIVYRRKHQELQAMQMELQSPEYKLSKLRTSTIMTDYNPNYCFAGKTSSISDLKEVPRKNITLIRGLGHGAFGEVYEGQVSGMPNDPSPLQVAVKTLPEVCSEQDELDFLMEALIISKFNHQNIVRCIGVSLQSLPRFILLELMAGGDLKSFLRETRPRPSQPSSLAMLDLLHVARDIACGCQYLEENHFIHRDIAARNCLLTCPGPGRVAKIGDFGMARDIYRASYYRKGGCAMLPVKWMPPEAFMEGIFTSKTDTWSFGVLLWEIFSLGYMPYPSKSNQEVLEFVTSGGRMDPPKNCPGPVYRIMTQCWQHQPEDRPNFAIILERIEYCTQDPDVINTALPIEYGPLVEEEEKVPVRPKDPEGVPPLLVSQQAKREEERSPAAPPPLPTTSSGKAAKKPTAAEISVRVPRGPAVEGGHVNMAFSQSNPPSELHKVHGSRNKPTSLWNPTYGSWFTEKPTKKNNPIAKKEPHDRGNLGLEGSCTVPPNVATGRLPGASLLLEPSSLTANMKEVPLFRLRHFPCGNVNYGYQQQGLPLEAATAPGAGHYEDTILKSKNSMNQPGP

## N#Cc1cc(C(N)=O)c(N)nc1N[C@@H]1CCCC[C@@H]1N
[1]
  IC50: > 4000 nM

## Cc1cccc(-n2c(=O)[nH]c3cc(C#N)c(N[C@@H]4CCCC[C@@H]4N)nc32)c1
[1]
  IC50: > 1300 nM

## Cc1cccc(Nc2ccc(C#N)c(N[C@@H]3CCCC[C@@H]3N)n2)c1
[1]
  IC50: > 4000 nM

## Cc1cccc(Nc2nc(N[C@@H]3CCCC[C@@H]3N)c(C#N)c3cn[nH]c(=O)c23)c1
[2]
  inhibition: > 90%
[3]
  inhibition: > 90%
[4]
  Activity: Dose-dependent effect
[5]
  GI50 at 72 h: 220 nM
[6]
  fraction unbound at 4 h, 10 ug/mL: 0.01
[7]
  Cmax: 360 ng/mL
[8]
  inhibition: > 90%
[9]
  inhibition: > 90%
[10]
  bioavailability: 34%
[11]
  inhibition: > 90%
[12]
  inhibition: > 90%
[13]
  inhibition: > 90%
[14]
  clearance: 12 mL/min/kg
[15]
  inhibition: > 90%
[16]
  solubility: 2.1 µg/mL (≈ 5.39 µM)
[17]
  inhibition: > 90%
[1]
  IC50: 0.49 nM
[18]
  AUC at 24 h: 4800 ng·h/mL
[19]
  inhibition: > 90%
[20]
  GI50: 1.9 nM
[21]
  Papp at 24 h, 5 µM: > 50 ×10⁻⁶ cm/s
[22]
  inhibition: > 90%
[23]
  inhibition: > 90%
[24]
  solubility: 0.9 µg/mL (≈ 2.31 µM)
[25]
  Activity: Non-Toxic
[26]
  remaining at 0.5 h, 1 µM: 96%
[27]
  inhibition: > 90%
[28]
  Cp(f): 3.1 nM
[29]
  inhibition: > 90%
[30]
  inhibition: > 90%
[31]
  inhibition: > 90%

## Cc1cccc(Nc2nc(NC3CCCCC3N)cc3c2C(=O)NCC3)c1 (racemic)
[5]
  GI50 at 72 h: 4300 nM

## Cc1cccc(Nc2nc(NC3CCCCC3N)cc3cn[nH]c(=O)c23)c1 (racemic)
[5]
  GI50 at 72 h: 1500 nM

## Cc1cccc(Nc2nc(NC3CCCCC3N)c(Cl)c3cn[nH]c(=O)c23)c1 (racemic)
[5]
  GI50 at 72 h: 1500 nM

## Cc1cccc(Nc2nc(N[C@@H]3CCCC[C@@H]3N)c(C#N)cc2C(N)=O)c1
[6]
  fraction unbound at 4 h, 10 ug/mL: 0.01
[7]
  Cmax: 420 ng/mL
[10]
  bioavailability: 17%
[14]
  clearance: 12 mL/min/kg
[16]
  solubility: 49 µg/mL (≈ 134 µM)
[18]
  AUC at 24 h: 2400 ng·h/mL
[21]
  Papp at 24 h, 5 µM: 16 ×10⁻⁶ cm/s
[24]
  solubility: 35 µg/mL (≈ 96 µM)
[26]
  remaining at 0.5 h, 1 µM: 100%

## Cc1cccc(Cc2nc(N[C@@H]3CCCC[C@@H]3N)c(C#N)cc2C(N)=O)c1
[1]
  IC50: > 4000 nM

## Cc1cccc(Nc2nc(NC3CCCCC3N)cc3cc[nH]c(=O)c23)c1 (racemic)
[5]
  GI50 at 72 h: 1920 nM

## N#Cc1cc2c(N)nn(Cc3ccccc3)c2nc1NC1CCCCC1N (racemic)
[5]
  GI50 at 72 h: > 5000 nM
[1]
  IC50: > 4000 nM
[20]
  GI50: > 4000 nM
